Where only a bound is given, the exact number is not on record here.

This note sets out measurements from ChEMBL document CHEMBL4680121, “Development of (4-methoxyphenyl)-1H-tetrazol-5-amine regioisomers as a new class of selective antitubercular agents” (Eur J Med Chem, 2020).

The subject of data set [1] is Staphylococcus epidermidis. Kind of data set: Antibacterial activity against Staphylococcus epidermidis ATCC 1457 assessed as bacterial growth inhibition measured after 18 hrs by two-fold serial microdilution method. It counts as functional. A digest of the protocol: (§1)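 Two-fold serial broth microdilution in MH II medium following modified CLSI procedures. Compounds were dissolved in DMSO and diluted in medium to at most 1% solvent, tested from 0.03125 to 512 μg/ml. Final inoculum 10^6 CFU/ml. MIC was taken as the lowest concentration with no visible growth after 18 h at 35 °C.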

Data set [2] deals with Klebsiella pneumoniae. Put plainly: Antibacterial activity against Klebsiella pneumoniae ATCC 10031 assessed as bacterial growth inhibition measured after 18 hrs by two-fold serial microdilution method. Format: functional. A digest of the protocol:
as §1

For data set [3], the system named is Staphylococcus epidermidis. Put plainly: Antibacterial activity against Staphylococcus epidermidis ATCC 12228 assessed as bacterial growth inhibition measured after 18 hrs by two-fold serial microdilution method. Format: functional. The method in brief: as §1
Data set [4] relates to Pseudomonas aeruginosa. Kind of data set: Antibacterial activity against Pseudomonas aeruginosa PAO1 assessed as bacterial growth inhibition measured after 18 hrs by two-fold serial microdilution method. Format: functional. The method in brief:
as §1

In data set [5] the test system is Staphylococcus epidermidis. Put plainly: Antibacterial activity against Staphylococcus epidermidis ATCC 35984/RP62A assessed as bacterial growth inhibition measured after 18 hrs by two-fold serial microdilution method. Format: functional. The method in brief:
as §1

Data set [6] deals with Pseudomonas aeruginosa. Put plainly: Antibacterial activity against Pseudomonas aeruginosa NCTC 6749 assessed as bacterial growth inhibition measured after 18 hrs by two-fold serial microdilution method. It counts as functional. The method in brief:
as §1

Data set [7] concerns Proteus vulgaris. Put plainly: Antibacterial activity against Proteus vulgaris NCTC 4635 assessed as bacterial growth inhibition measured after 18 hrs by two-fold serial microdilution method. Format: functional. The method in brief: as §1
Data set [8] deals with Escherichia coli. Put plainly: Antibacterial activity against Escherichia coli ATCC 25922 assessed as bacterial growth inhibition measured after 18 hrs by two-fold serial microdilution method. It counts as functional. The method in brief:
as §1

The test system of data set [9] is Staphylococcus aureus. Kind of data set: Antibacterial activity against Staphylococcus aureus NCTC 4163 assessed as bacterial growth inhibition measured after 18 hrs by two-fold serial microdilution method. Format: functional. The method in brief: as §1
The test system of data set [10] is Mycobacterium tuberculosis. Put plainly: Antitubercular activity against Mycobacterium tuberculosis Spec.192 assessed as inhibition of microbial growth by classical test tube method. It counts as functional. The method in brief:
(§2)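 Classical test-tube serial dilution in Youmans' modified Proskauer–Beck liquid medium with 10% bovine serum. Inoculum came from 14-day-old cultures. Compounds were given as DMSO solutions (stock 10 mg/ml), diluted geometrically in medium to 3.1–100 µg/ml, and incubated at 37 °C. MIC is the minimum concentration inhibiting growth relative to a no-compound control.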

For data set [11], the system named is Staphylococcus aureus. Put plainly: Antibacterial activity against Staphylococcus aureus ATCC 6538 assessed as bacterial growth inhibition measured after 18 hrs by two-fold serial microdilution method. Format: functional. The method in brief: as §1
Data set [12] has as its system Mycobacterium tuberculosis. Kind of data set: Antitubercular activity against Mycobacterium tuberculosis H37Rv ATCC 25618 assessed as inhibition of microbial growth by classical test tube method. Format: functional. A digest of the protocol:
as §2

For data set [13], the system named is Mycolicibacterium fortuitum. Kind of data set: Antibacterial activity against Mycobacterium fortuitum assessed as inhibition of microbial growth incubated for 1 week by MABA method. It counts as functional. The settings on record: 168 h, time 1 weeks. A digest of the protocol: (§3)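 Microplate Alamar Blue assay using two-fold serial microdilution in Middlebrook 7H9 broth with 10% OADC, compounds 0.125–512 µg/ml from DMSO stocks. Inoculum came from fresh LJ culture, was adjusted to McFarland 1 and diluted 1:20. Plates were incubated 1 week at 37 °C, Alamar blue was added and plates were re-incubated 24 h. MIC was the lowest concentration preventing the blue-to-pink change. Each plate carried growth and sterile controls.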

Data set [14] has as its system HaCaT. Put plainly: Cytotoxicity against human HaCaT cells assessed as reduction in cell viability at 100 uM measured after 72 hrs by MTT assay. Format: cell-based. A digest of the protocol:
(§4)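 MTT viability assay on cells grown in DMEM with 10% heat-inactivated FBS, penicillin/streptomycin and 20 mM HEPES at 37 °C/5% CO2. Cells were seeded at 1×10^4 per well and allowed to adhere for 24 h, then the medium was refreshed. Compounds were added at 20–140 μM for 72 h at 37 °C, followed by MTT (0.5 mg/mL in serum-free medium) for 4 h. Untreated cells served as control. IC50 is the concentration giving 50% growth inhibition versus control.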

Data set [15] relates to V79. Kind of data set: Cytotoxicity against Chinese Hamster V79 cells assessed as reduction in cell viability at 100 uM measured after 72 hrs by MTT assay. It counts as cell-based, Cricetulus griseus. To be noted: v79, 72 h. The method in brief: as §4
Data set [16] deals with Mycobacterium xenopi. Kind of data set: Antibacterial activity against Mycobacterium xenopi assessed as inhibition of microbial growth incubated for 1 week by MABA method. It counts as functional. The settings on record: 168 h, time 1 weeks. A digest of the protocol:
as §3

Data set [17] has as its system Mycobacterium avium. Put plainly: Antimycobacterial activity against Mycobacterium avium assessed as inhibition of microbial growth incubated for 1 week by MABA method. It counts as functional. To be noted: 168 h, time 1 weeks. A digest of the protocol: (§5)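 Microplate Alamar Blue assay in Middlebrook 7H9 broth with 10% OADC. Inoculum from fresh LJ culture was adjusted to McFarland 1 and diluted 1:20. DMSO stocks were two-fold serially diluted to final 0.125–512 µg/ml, with growth and sterile controls. Plates ran 1 week at 37 °C, then Alamar blue was added for 24 h. MIC is the lowest concentration preventing the blue-to-pink change.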

The subject of data set [18] is Mycobacterium scrofulaceum. Kind of data set: Potency index, ratio of isoniazid MIC to test compound MIC for antibacterial activity against Mycobacterium scrofulaceum assessed as inhibition of microbial growth incubated for 1 week by MABA method. It counts as functional. To be noted: time 1 weeks.
Data set [19] relates to Mycobacterium scrofulaceum. Kind of data set: Antibacterial activity against Mycobacterium scrofulaceum assessed as inhibition of microbial growth incubated for 1 week by MABA method. The settings on record: 168 h, time 1 weeks. It counts as functional. The method in brief:
as §3

In data set [20] the test system is Mycobacterium tuberculosis. Kind of data set: Antitubercular activity against Mycobacterium tuberculosis Spec.192 assessed as inhibition of microbial growth incubated for 1 week by MABA method. It counts as functional. The settings on record: Mycobacterium tuberculosis, 192, 168 h; time 1 weeks. The method in brief:
as §5

Data set [21] relates to HaCaT. Put plainly: Cytotoxicity against human HaCaT cells assessed as reduction in cell viability measured after 72 hrs by MTT assay. Format: cell-based. A digest of the protocol: as §4
Data set [22] has as its system V79. Kind of data set: Cytotoxicity against Chinese Hamster V79 cells assessed as reduction in cell viability measured after 72 hrs by MTT assay. It counts as cell-based. To be noted: Cricetulus griseus, V79, 72 h. The method in brief:
as §4

Data set [23] relates to Mycobacterium tuberculosis. Kind of data set: Antitubercular activity against Mycobacterium tuberculosis H37Rv ATCC 25618 assessed as inhibition of microbial growth incubated for 1 week by MABA method. Format: functional. The settings on record: H37Rv ATCC 25618, 168 h, time 1 weeks. A digest of the protocol:
as §5

Data set [24] has as its system Mycobacterium intracellulare. Put plainly: Antimycobacterial activity against Mycobacterium intracellulare assessed as inhibition of microbial growth incubated for 1 week by MABA method. Format: functional. To be noted: 168 h, time 1 weeks. The method in brief: as §3
Data set [25] has as its system Mycobacterium kansasii. Put plainly: Antibacterial activity against Mycobacterium kansasii assessed as inhibition of microbial growth incubated for 1 week by MABA method. It counts as functional. The settings on record: 168 h, time 1 weeks. The method in brief: as §3

Take `COc1ccc(NC(=S)Nc2ccc(Br)cc2)cc1`: the MIC in data set [1], in [2], in data set [3], in [4], in data set [5] and in data set [6] was over 256 µg/mL in each case. The MIC was over 256 µg/mL in data set [7]; over 256 µg/mL in data set [8]; over 256 µg/mL in data set [9]; 25 µg/mL in [10]; over 256 µg/mL in [11]; 25 µg/mL in [12].
Consider `COc1ccc(Nc2nnnn2-c2cccc(F)c2)cc1`, for which the MIC is 256 µg/mL in data set [13]; over 256 µg/mL in data set [1]; over 256 µg/mL in [2]; over 256 µg/mL in data set [3]; 128 µg/mL in data set [16]; 128 µg/mL in [17]. For the same molecule, the MIC in data set [4], in data set [5], in data set [6], in [7], in data set [8] and in data set [9] was over 256 µg/mL throughout. In addition, the MIC in [19] is 16 µg/mL; in [11] it was over 256 µg/mL; in data set [20] it was 16 µg/mL; in [23], 16 µg/mL; in data set [24] it was 64 µg/mL; in data set [25], 256 µg/mL. The Activity result in [14] and in data set [15] was “Non-Toxic” each time. The Ratio in data set [18] was determined as 4. The IC50 worked out at 101 µM in data set [21] and 123 µM in data set [22].
Regarding `CC[C@@H](CO)NCCN[C@@H](CC)CO` [ETHAMBUTOL], the MIC in data set [10] was under 3.1 µg/mL; in data set [20], 2 µg/mL; in [23] it was 2 µg/mL; in [12], under 3.1 µg/mL.
As for `NNC(=O)c1ccncc1` [ISONIAZID], the MIC in [13] is 128 µg/mL; in data set [16] it was 64 µg/mL; in data set [17], 32 µg/mL; in [19], 64 µg/mL; in data set [10], 6.25 µg/mL; in [20], 0.125 µg/mL. The MIC is 0.125 µg/mL in data set [23], 64 µg/mL in data set [24], 32 µg/mL in [25] and 6.25 µg/mL in [12].
For the molecule `CO[C@H]1/C=C/O[C@@]2(C)Oc3c(C)c(O)c4c(O)c(c(/C=N/N5CCN(C)CC5)c(O)c4c3C2=O)NC(=O)/C(C)=C\C=C\[C@H](C)[C@H](O)[C@@H](C)[C@@H](O)[C@@H](C)[C@H](OC(C)=O)[C@@H]1C` [RIFAMPIN], the MIC in [10] is under 3.1 µg/mL; in data set [20] it was 1 µg/mL; in data set [23] it was 1 µg/mL; in data set [12], under 3.1 µg/mL.
Turning to `CN[C@@H]1[C@H](O[C@H]2[C@H](O[C@H]3[C@H](O)[C@@H](O)[C@H](N=C(N)N)[C@@H](O)[C@@H]3N=C(N)N)O[C@@H](C)[C@]2(O)C=O)O[C@@H](CO)[C@H](O)[C@H]1O` [STREPTOMYCIN], the MIC is under 3.1 µg/mL in data set [10], 1 µg/mL in data set [20], 1 µg/mL in data set [23] and under 3.1 µg/mL in data set [12].
